Here are results for two compounds from ChEMBL document CHEMBL4219124, “Alleviating CYP and hERG liabilities by structure optimization of dihydrofuran-fused tricyclic benzo[d]imidazole series - Potent, selective and orally efficacious microsomal prostaglandin E synthase-1 (mPGES-1) inhibitors: Part-2” (Bioorg Med Chem Lett, 2018).

Data set [1] in a line: Ratio of drug uptake in brain to plasma of Dunkin-Hartley guinea pig LPS-induced hyperalgesia pain model at 30 mg/kg, po administered 2 hrs prior to LPS challenge measured 7 hrs post dose. The class given is ADME, organism-based, Cavia porcellus. The settings on record: read-out: BPR. The procedure, abridged:
(§1)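 Guinea pigs dosed orally at 10, 30 or 100 mg/kg 2 h before intraplantar LPS in the right hind paw; thermal hyperalgesia scored. Plasma (ng/mL) and brain (ng/g) levels taken 7 h post dose; brain/plasma ratio computed. Means of 6–9 animals per group, single experiment.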

Data set [2] can be described thus: Ratio of plasma concentration in Dunkin-Hartley guinea pig MIA-induced osteoarthritic pain model to IC50 for mPGES1 in guinea pig whole blood. Particulars: in vivo. The class given is ADME.
The test system of data set [3] is Cavia porcellus. As to the kind of experiment: Analgesic activity in Dunkin-Hartley guinea pig MIA-induced osteoarthritic pain model assessed as reversal of incapacitance at 500 mg/kg, po administered on day 3 measured at 6 to 7 hrs relative to control. The class given is functional. The procedure, abridged:
(§2)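 Day 0: monoiodoacetate injected into the right shoulder joint of guinea pigs; saline-injected animals as comparison. Day 3: compound given orally at 100, 250 or 500 mg/kg, and weight-bearing incapacitance on the injected forelimb measured. Plasma sampled at the PD time point, n = 6–8 per group, single experiment.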

A short description of data set [4]: Plasma concentration in Dunkin-Hartley guinea pig LPS-induced hyperalgesia pain model at 10 mg/kg, po administered 2 hrs prior to LPS challenge measured 7 hrs post dose. The class given is ADME, organism-based, Cavia porcellus. The procedure, abridged:
as §1

A short description of data set [5]: Drug uptake in brain of Dunkin-Hartley guinea pig LPS-induced hyperalgesia pain model at 30 mg/kg, po administered 2 hrs prior to LPS challenge measured 7 hrs post dose. The format is ADME, organism-based, Cavia porcellus. Particulars: read-out: Drug uptake. The procedure, abridged: (§3)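 Guinea pigs received compound orally, once daily, at 10, 30 or 100 mg/kg, 2 h before LPS was injected into the plantar surface of the right paw. Saline-injected animals served as the comparison for thermal hyperalgesia. Plasma and brain drug levels taken 7 h after dosing, mean of n = 6–9 per group, from a single experiment.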

For data set [6], the system named is Cavia porcellus. The data set can be described thus: Analgesic activity in Dunkin-Hartley guinea pig hyperalgesia pain model assessed as inhibition of LPS-induced hyperalgesia at 10 mg/kg, po administered 2 hrs prior to LPS challenge measured after 4.5 hrs relative to control. The format is functional. The procedure, abridged: as §3
A short description of data set [7]: Ratio of plasma concentration in Dunkin-Hartley guinea pig LPS-induced hyperalgesia pain model to IC50 for mPGES1 in guinea pig whole blood. The class given is ADME. Particulars: in vivo.
The nature of data set [8]: Plasma concentration in Dunkin-Hartley guinea pig MIA-induced osteoarthritic pain model at 500 mg/kg, po measured 2 hrs post dose. The format is ADME, organism-based, Cavia porcellus. The procedure, abridged: (§4)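 Intra-articular MIA into the right shoulder joint on day 0; oral dosing at 100, 250 or 500 mg/kg on day 3, incapacitance (forelimb weight bearing) measured. Plasma concentration sampled 2 h post dose. Means of 6–8 animals per group, single experiment.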

Data set [9] relates to Cavia porcellus. As to the kind of experiment: Analgesic activity in Dunkin-Hartley guinea pig MIA-induced osteoarthritic pain model assessed as reversal of incapacitance administered orally on day 3 measured 6 to 7 hrs post dose. The format is functional. The procedure, abridged: as §2
A short description of data set [10]: Ratio of plasma concentration in Dunkin-Hartley guinea pig LPS-induced hyperalgesia pain model to IC50 for mPGES1 in human whole blood. The class given is ADME. The settings on record: in vivo.
In another data set the test system is Cynomolgus monkey. As to the kind of experiment: AUC (0 to 24 hrs) in cynomolgus monkey at 10 mg/kg, po. The format is ADME, organism-based, Macaca fascicularis. Set-up: time < 24 hr, dose 10 mg/kg, route oral. Particulars: in vivo, 24 h. The procedure, abridged: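 Single oral dose of 10 mg/kg. Cmax and AUC0-24 taken from the oral arm. Rat: male Sprague-Dawley, dosed in 0.5% methylcellulose suspension, mean ± SD (n = 3). Guinea pig: 20% NMP + 0.5% MC suspension, mean ± SD (n = 3). Dog and cynomolgus monkey: 2.5 μL/mL Tween 80 + 0.5 (w/v) MC suspension.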

Data set [11] can be described thus: Plasma concentration in Dunkin-Hartley guinea pig MIA-induced osteoarthritic pain model at 100 mg/kg, po measured 2 hrs post dose. The format is ADME, organism-based, Cavia porcellus. The procedure, abridged: as §4
For the next data set, the system named is Canis familiaris. As to the kind of experiment: Oral bioavailability in Beagle dog at 10 mg/kg. The class given is ADME, organism-based, Canis lupus familiaris. Particulars: in vivo. The procedure, abridged:
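Plasma PK after 1 mg/kg i.v. and 10 mg/kg p.o.; %F from both routes. Rat: male Sprague-Dawley, oral 0.5% methylcellulose suspension, i.v. 20% NMP/20% ethanol/60% PEG 200, n = 3. Dog oral: Tween 80 2.5 μL/mL + 0.5% MC suspension. Monkey oral: same Tween/MC suspension; i.v. 10% NMP/10% ethanol/10% PEG/70% PEG200-water premix.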

For `CC1(C)Cc2c(c(C(=O)Nc3ccc(F)c(C(F)(F)F)c3)cc3nc(Nc4c(F)cccc4Cl)[nH]c23)O1`, the Kp at 7 h in data set [1] was 0.6. For the same compound, the Ratio in data set [2] worked out at 7; in data set [7], 2; in data set [10], 5. The values for the Activity with Cavia porcellus [3] and in the data set with Cavia porcellus [9] were 83% and “Dose-dependent effect”, respectively. Also, the concentration at 7 h in data set [4] is 94 ng/mL; in [5], 87 ng/g. In the data set with Cavia porcellus [6], the inhibition in vivo at 10 mg/kg was found to be 20%. Moreover, the results for the concentration at 2 h in data set [8] and in [11] were 3.54 µM and 678 ng/mL, respectively. Besides, in the data set with Cavia porcellus [9] (po), the median effective dose (ED50) is 106 mg/kg. In the data set with Cynomolgus monkey, this compound returned an AUC of 9669 ng·h/mL.
In turn, `CC1(C)Cc2c(c(C(=O)Nc3ccc(C(F)(F)F)cn3)cc3nc(Nc4c(Cl)cccc4Cl)[nH]c23)O1` yielded a F in the data set on Canis familiaris of 25%.
